Data taken from ChEMBL document CHEMBL4138314, “Synthesis and Evaluation of N-Phenyl-3-sulfamoyl-benzamide Derivatives as Capsid Assembly Modulators Inhibiting Hepatitis B Virus (HBV)” (J Med Chem, 2018).
Values after ≈ are worked out from the molar mass of the structure shown. Active and inactive are the calls of the source. The rule behind the calls is not given here.

Tests used:
Hepatitis B virus [1] = assay: Induction of HBV capsid core protein CP149 aggregation assessed as ratio between area under the curve for observed amount of core dimer and area under the curve for aggregated core protein at 20 uM after 24 hrs by size exclusion chromatographic analysis
Summary of the method: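 Recombinant HBV core assembly domain (aa 1–149, Cp149) was incubated with compound at 20 µM for 24 h, with a no-compound control run in parallel. Size exclusion chromatography gave the ratio of Cp149 dimer AUC to aggregated Cp149 AUC.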

[2] = Kinetic solubility of the compound at pH 7.4 after 4 hrs by UPLC-UV analysis; type: physicochemical; conditions: buffer, read-out: Kinetic_solubility
HBV genotype D = assay: Antiviral activity against HBV genotype D infected in human HepG2.2.15 cells assessed as inhibition of viral DNA level treated twice for 3 days measured after 6 days by real time PCR; type: functional, organism-based; conditions: Hepatitis B virus
[3] = Drug metabolism in human liver microsomes at 1 uM after 15 mins by LC-MS/MS analysis; type: ADME, microsome; conditions: read-out: Drug metabolism
Summary of the method: (§1)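 Compound incubated 15 min with human or mouse liver microsomes; stability expressed as percent turnover (metabolised) at 15 min.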

[4] = Cytotoxicity against human HepG2 cells after 4 days by resazurin assay; type: cell-based
Hepatitis B virus [5] = assay: Antiviral activity against Hepatitis B virus infected in human HepG2.117 cells assessed as inhibition of viral DNA level after 3 days by real time PCR; type: functional, organism-based; conditions: HepG2.117, 72 h
[6] = Drug metabolism in mouse liver microsomes at 1 uM after 15 mins by LC-MS/MS analysis; type: ADME, microsome; conditions: read-out: Drug metabolism; summary of the method: as §1
[7] = biological target: Core antigen (Hepatitis B virus) (UniProt Q03732); assay: Induction of HBV Maleimidyl BoDIPY-FL-labeled capsid Cp*150 mutant aggregation incubated for 30 mins measured every 10 secs for 30 mins by fluorescence quenching assay
Core antigen (Hepatitis B virus), sequence (Q03732 as listed by the source): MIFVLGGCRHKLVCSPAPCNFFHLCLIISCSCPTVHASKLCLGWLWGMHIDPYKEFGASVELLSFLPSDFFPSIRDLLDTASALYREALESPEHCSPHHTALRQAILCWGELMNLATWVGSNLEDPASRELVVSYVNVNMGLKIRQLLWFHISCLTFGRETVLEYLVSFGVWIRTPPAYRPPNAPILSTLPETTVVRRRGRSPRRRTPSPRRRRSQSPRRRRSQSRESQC

Structure (SMILES) | Ratio (Hepatitis B virus [1]) | solubility kinetic at 4 h [2] [µM] | EC50 (HBV genotype D) [µM] | metabolised at 0.25 h, 1 µM [3] [%] | CC50 at 96 h [4] [µM] | EC50 (Hepatitis B virus [5]) [µM] | metabolised at 0.25 h, 1 µM [6] [%] | Activity [7]
O=C(NCc1ccccc1)c1cc(S(=O)(=O)NC2CCCCC2)ccc1F | 8.4 | 29 (≈ 11.3 µg/mL) | > 100 | 74 | 93.9 |  |  | 
O=C(Nc1ccc(F)cc1)c1cccc(S(=O)(=O)N2CCCC2)c1 |  | 48 (≈ 16.7 µg/mL) | 4.53 | 44 | 96.9 | 3.03 | 96 | 
O=C(Nc1ccc(F)cc1)c1cccc(S(=O)(=O)N[C@H]2CCOC2)c1 |  | > 100 | 0.54 | 32 | > 100 | 1.36 | 29 | 
O=C(Nc1ccc(F)cc1)c1cccc(S(=O)(=O)NC2COC2)c1 | 0.8 | > 100 | 2.1 | 14 | > 100 | 3.05 | 21 | 
CN(C(=O)c1cccc(S(=O)(=O)NC2CCCC2)c1)c1ccc(F)cc1 |  | > 100 | 89.6 | 100 | > 25 | > 25 | 100 | inactive
O=C(Nc1cccc(F)c1)c1cccc(S(=O)(=O)NC2CCCC2)c1 |  | 57 (≈ 20.7 µg/mL) | 0.27 | 88 | > 25 | 0.43 | 100 | 
O=C(Nc1ccc(F)cc1)c1cc(S(=O)(=O)NC2CCCC2)ccc1F |  | 82 (≈ 31.2 µg/mL) | 0.36 | 36 | > 25 | 0.66 | 77 | 
O=C(Nc1ccc(F)cc1)c1cccc(S(=O)(=O)NC2CCC2)c1 |  | 84 (≈ 29.3 µg/mL) | 0.83 | 51 | 57.7 | 0.9 | 99 | 
CC[C@@H](C)NS(=O)(=O)c1cccc(C(=O)Nc2ccc(F)cc2)c1 |  | 59 (≈ 20.7 µg/mL) | 0.34 | 21 | 46 | 0.89 | 88 | 
O=C(Nc1ccc(F)cc1)c1cccc(S(=O)(=O)NC2CCOCC2)c1 |  | > 100 | 0.93 | 14 | > 100 | 1.67 | 48 | 
O=C(Nc1ccc(F)cc1)c1cccc(S(=O)(=O)NC2CCCC2)c1 |  | 83 (≈ 30.1 µg/mL) | 0.47 | 50 | 32.7 | 0.6 | 91 | 
CC(C)NS(=O)(=O)c1cccc(C(=O)Nc2ccc(F)cc2)c1 |  | > 100 | 0.74 | 16 | 57.5 | 0.96 | 61 | 
O=C(Nc1ccc(F)cc1)c1cc(S(=O)(=O)NC2CCCCC2)ccc1F | 0.3 | 58 (≈ 22.9 µg/mL) | 0.78 | 61 | > 50 | 1.3 | 79 | 
CC(=O)N1CCN(S(=O)(=O)c2cccc(C(=O)Nc3ccc(F)cc3)c2)CC1 | 0.9 | 86 (≈ 34.9 µg/mL) | 7.1 | 19 | > 100 | 6.3 | 52 | 
CN(C)S(=O)(=O)c1cccc(C(=O)Nc2ccc(F)cc2)c1 | 1.4 | 43 (≈ 13.9 µg/mL) | 5.02 | 50 | > 100 | 2.99 | 89 | 
O=C(Nc1cccc(S(=O)(=O)NC2CCCCC2)c1)c1ccc(F)cc1 |  | 22 (≈ 8.28 µg/mL) | 8 | 91 | > 25 | > 25 | 100 | 
CC(=O)N1CCC(NS(=O)(=O)c2cccc(C(=O)Nc3ccc(F)cc3)c2)CC1 | 2.9 | > 100 | 6.77 | 0 | > 100 | 4.68 | 23 | 
O=C(Nc1ccc(F)cc1)c1cccc(NS(=O)(=O)C2CCCCC2)c1 | 0.3 | 86 (≈ 32.4 µg/mL) | 1.1 | 46 | 33.6 | 2.2 | 91 | 

Structure (SMILES) | Ratio (Hepatitis B virus [1]) | solubility kinetic at 4 h [2] [µM] | EC50 (HBV genotype D) [µM] | metabolised at 0.25 h, 1 µM [3] [%] | CC50 at 96 h [4] [µM] | EC50 (Hepatitis B virus [5]) [µM] | metabolised at 0.25 h, 1 µM [6] [%] | Activity [7]
O=S(=O)(NC1CCCCC1)c1ccc(F)c(-c2ncc(-c3ccccc3)[nH]2)c1 | 10.2 | 3 (≈ 1.2 µg/mL) | 1.7 | 75 | 19.2 | 23.3 | 99 | 
O=C(Nc1ccc(F)cc1)c1cccc(S(=O)(=O)N[C@@H]2CCOC2)c1 |  | > 100 | 1.18 | 21 | > 100 | 2.03 | 24 | 
CC(C)(C)NS(=O)(=O)c1cccc(C(=O)Nc2ccc(F)cc2)c1 | 0.9 | 1 (≈ 0.35 µg/mL) | 1.24 | 15 | 52.5 | 2.28 | 31 | 
O=C(Nc1ccc(F)cc1)c1cccc(S(=O)(=O)N2CCOCC2)c1 | 0.6 | > 100 | 8.49 | 27 | > 100 | 11 | 69 | 
CN(c1cccc(C(=O)Nc2ccc(F)cc2)c1)S(=O)(=O)C1CCCC1 | 2 | 53 (≈ 20 µg/mL) | 7.5 | 86 | 43.2 | 16.3 | 99 | 
Cc1ccc(NC(=O)c2cccc(S(=O)(=O)NC3CCCC3)c2)cc1F |  | 12 (≈ 4.52 µg/mL) | 1.99 | 67 | > 25 | 15.3 | 99 | 
CCC(CC)NS(=O)(=O)c1cccc(C(=O)Nc2ccc(F)cc2)c1 |  | 15 (≈ 5.47 µg/mL) | 0.75 | 53 | 40.3 | 3.63 | 99 | 
O=C(NC1CCCCC1)c1cc(S(=O)(=O)NC2CCCCC2)ccc1F |  |  | 28.8 |  | > 25 | > 25 |  | 
O=C(Nc1ccc(F)cc1)c1cccc(S(=O)(=O)N2CCCCC2)c1 | 0.4 | 9 (≈ 3.26 µg/mL) | 4.5 | 65 | 70.4 | 2.7 | 99 | 
CC[C@H](C)NS(=O)(=O)c1cccc(C(=O)Nc2ccc(F)cc2)c1 |  | 92 (≈ 32.2 µg/mL) | 0.75 | 18 | 39.6 | 8.63 | 82 | 
CN1CCC(NS(=O)(=O)c2cccc(C(=O)Nc3ccc(F)cc3)c2)CC1 | 4.2 | 94 (≈ 36.8 µg/mL) | 5.3 | 10 | > 100 | 16 | 13 | 
O=C(Nc1ccc(F)cc1)c1cccc(NS(=O)(=O)C2CCCC2)c1 |  | 92 (≈ 33.3 µg/mL) | 1.2 | 4 | > 50 | 1.2 | 93 | 
O=C(Nc1cccc(S(=O)(=O)NC2CCCCC2)c1)c1ccccc1 | 7 | 10 (≈ 3.58 µg/mL) | 9.6 | 99 | > 25 | > 25 | 100 | 
CN(C1CCCC1)S(=O)(=O)c1cccc(C(=O)Nc2ccc(F)cc2)c1 |  | 19 (≈ 7.15 µg/mL) | 2.6 | 98 | 23.8 | 11.1 | 100 | 
O=C(Nc1ccc(F)cc1)c1cccc(NC(=O)C2CCCCC2)c1 | 7.2 | 7 (≈ 2.38 µg/mL) | 62.2 | 55 | 57.7 | > 25 | 87 | 
CC1(NS(=O)(=O)c2cccc(C(=O)Nc3ccc(F)cc3)c2)COC1 | 0.5 | > 100 | 0.96 | 3 | > 100 | 0.93 | 29 | 
O=C(Nc1ccccc1)c1cc(S(=O)(=O)NC2CCCCC2)ccc1F | 0.1 | 21 (≈ 7.91 µg/mL) | 0.66 | 63 | > 25 | 0.6 | 100 | 
O=C(Nc1ccc(F)cc1)c1cccc(S(=O)(=O)NC2CCCCC2)c1 | 0.2 | 43 (≈ 16.2 µg/mL) |  | 69 | > 25 | 0.58 | 93 | 
